# Source: PubChem BioAssay
# This is a sample that favours compounds with a hit; in the whole collection about 3% have one here.
# UBC13 polyUb: human UBC13 polyubiquitination inhibition. P61088. inhibition, % at 20 µM. 0.47% of 330,000 active. UBC13 polyubiquitin chain formation, TR-FRET; in the data active = inhibition above about 45%, passing the limit was not always enough
# Target sequence (P61088 whole entry, looked up): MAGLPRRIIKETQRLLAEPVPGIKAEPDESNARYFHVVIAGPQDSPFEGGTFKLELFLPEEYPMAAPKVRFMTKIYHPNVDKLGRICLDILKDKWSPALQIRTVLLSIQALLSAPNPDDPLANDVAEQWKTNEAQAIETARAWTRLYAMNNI
# SENP8 block-1: blocks human SENP8 cleavage of Nedd8 substrate | Q96LD8 | recombinant SENP8, Nedd8 substrate fluorescence | inhibition, % at 20 µM | 0.64% of 360,000 active | AID 602440; in the data active = inhibition mostly above about 40%, no sharp cut-off; inactive = mostly below about 27%
# Target sequence (Q96LD8 whole entry, looked up): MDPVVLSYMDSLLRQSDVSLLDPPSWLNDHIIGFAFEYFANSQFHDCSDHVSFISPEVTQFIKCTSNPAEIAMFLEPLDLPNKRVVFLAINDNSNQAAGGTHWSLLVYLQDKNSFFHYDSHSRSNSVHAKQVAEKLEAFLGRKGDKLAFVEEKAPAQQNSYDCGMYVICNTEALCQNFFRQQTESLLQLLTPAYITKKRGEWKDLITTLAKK
# Apaf1 inhib: human Apaf-1 inhibition; inhibition, % at 20 µM; 0.71% of 330,000 active; reconstituted apoptosome caspase-3 activity, DEVD-Rh110 fluorescence; AID 489030; O14727; active = inhibition of at least 40% at 20 µM
#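 Material: biochemical Apaf-1 apoptosome reconstitution. Medium: Hepes buffer, pH 7.5. Also added: cytochrome c activation, bis-DEVD rhodamine 110 substrate. Timing: 30 min compound preincubation, 50 min activation, room temperature. Measured by: rhodamine 110 fluorescence at Ex 480/Em 540 nm.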
# SENP7 inh: inhibitors of human SENP7 protease | Q9BQF6 | recombinant SENP7, Z-RLRGG-aminoluciferin luminescence, 40 min | inhibition, % at 5 µM | 1.5% of 330,000 active;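 active = inhibition above about 50% at the single test dose, limit read from the data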
# SENP6 inh: SENP6 protease inhibition | Q9GZR1 | Recombinant SENP6 catalytic domain, aminoluciferin luminescence | inhibition, % at 10 µM | 1.8% of 330,000 active;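 active = inhibition above about 50% at the single tested dose, limit read from the data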
# SENP8 block-2: inhibitors of human SENP8 protease. Q96LD8. purified SENP8, Z-RLRGG-aminoluciferin cleavage, luminescence. inhibition, % at 10 µM. 1.2% of 330,000 active; in the data active = inhibition above about 50%
# SENP8 conf: confirmation of human SENP8 protease inhibitors. AID 624319. inhibition, % at 25 µM. 15% of 1,400 active. shares compounds with SENP8 block-1. purified SENP8, Nedd8-AMC/pro-Nedd8 cleavage fluorescence, 30 min; in the data active = inhibition mostly above about 39%, no sharp cut-off; inactive = mostly below about 34%
# Numbers stand for hits; n = inactive; u = inconclusive; x = not tested or not shown.
SMILES,UBC13 polyUb,SENP8 block-1,Apaf1 inhib,SENP7 inh,SENP6 inh,SENP8 block-2,SENP8 conf
Cc1ccc(NCN2C(=O)c3ccccc3C2=O)cc1Cl,x,n,x,x,x,x,x
O=[N+]([O-])c1ccc(Cl)cc1Sc1cccc2cccnc12,n,41.9,n,n,n,n,n
COc1cc(NC(=O)C2CCCCN2)ccc1OCC(C)C (centres undefined),n,27.2,n,n,n,n,n
Cc1ccc(-c2nc(SC(C)C(=O)NC3CC3)n[nH]2)cc1 (centres undefined),x,n,x,x,x,x,x
O=C1Cc2ccccc2C(=O)N1c1ccc(F)cc1Cl,n,72.1,n,n,n,n,50.5
O=C(COc1ccccc1)NCc1cccs1,n,42.4,n,n,n,n,n
CC(O)/C=C/C1OC(=O)CC1Nc1ccc(C=O)cc1 (centres undefined),n,52.0,n,n,n,n,n
O=C1C(Cl)=C(N2CCCCC2)C(=O)N1c1ccccc1Cl,n,n,n,n,n,n,x
CC1=NN(c2ccccc2C(=O)O)C(=O)C1N=Nc1ccccc1 (centres undefined),n,n,n,n,n,n,x
CC1(C)[N+]([O-])=C2C(=[N+]([O-])C1(C)C)c1ccccc1/C2=N\O,n,48.5,n,n,n,n,n
CC(C)(C)c1cc(=O)n(-c2ccccc2)[nH]1,x,86.7,x,x,x,x,n
CN(C)CCCN(C(=O)c1ccc(S(=O)(=O)N2CCOCC2)cc1)c1nc2cc3c(cc2s1)OCO3,n,n,n,n,n,n,x
COc1ccc(C)cc1S(=O)(=O)N(CC(=O)N1CCCC1)c1ccc(C)cc1,n,n,n,n,n,n,x
COc1ccc(CCn2nnnc2C(CC(C)C)N2CCN(c3ncccn3)CC2)cc1OC (centres undefined),n,42.8,n,n,n,n,n
C(=N\NC1=Nc2cccc3cccc1c23)/c1cccnc1,n,51.4,n,n,n,n,n
Cc1ccc(C)c(N2C(=O)CC(Cc3ccccc3)C2=O)c1 (centres undefined),n,n,n,n,n,n,x
O=C1c2ccccc2C(=O)N1c1ccccc1,x,42.4,x,x,x,x,n
COc1ccc(C(=O)CSc2nnc(C(CO)NC(=O)c3ccc(OC)cc3)n2C)cc1 (centres undefined),n,73,n,n,n,n,n
Cc1nc2ccccc2n1/N=C/c1ccc([N+](=O)[O-])o1,n,41.9,n,n,n,n,47.2
Cc1[nH]n2c(=O)cc(-c3ccc([N+](=O)[O-])cc3)nc2c1-c1ccccc1,n,44.2,n,n,n,n,n
COc1cc(OC)c(C(=O)Oc2ccc3c(c2)OCO3)cc1OC,n,n,n,n,n,n,x
Cc1c(NC(=O)C(C)OC(=O)c2sc3ccccc3c2Cl)c(=O)n(-c2ccccc2)n1C (centres undefined),n,n,n,n,n,n,x
CC(=O)Nc1ccc(C(=O)N2CCCc3ccccc32)cc1,n,n,n,n,n,n,x
CCN(CC)CCn1c(OC)cc(=O)[nH]c1=O,n,43,n,n,n,n,n
COc1ccc(CNC(=O)[C@@H](NC(=O)C2CCN(C(=O)[C@@H](N)Cc3ccccc3)CC2)C(C)C)cc1,n,53.7,n,n,n,n,n
SMILES,UBC13 polyUb,SENP8 block-1,Apaf1 inhib,SENP7 inh,SENP6 inh,SENP8 block-2,SENP8 conf
O=C(Nc1ccc(-c2noc(-c3ccccc3F)n2)cc1)c1cccs1,n,n,n,n,n,n,x
COC(=O)c1ccc(OC(=O)c2ccco2)cc1,n,n,n,n,n,n,x
CCCn1c(N)c(C(=O)COc2ccc(Br)cc2F)c(=O)n(C)c1=O,n,n,n,n,n,n,x
CC(C)C[C@H]1CNC(=O)C(=O)N1CC1CCN(CC2CCC(C(C)(C)C)CC2)CC1 (some centres undefined),x,n,x,x,x,x,x
COc1ccc2c(c1OC)C(=O)OC2N1C(=O)CC[C@H]1C(=O)Nc1ccc2c(c1)OCO2 (some centres undefined),n,44.2,n,n,n,n,n
Cc1[nH][nH]c(=O)c1C(c1c(C)[nH][nH]c1=O)c1cn(C)c2ccccc12,x,77.2,x,x,x,x,50.5
O=C(NCc1cccs1)C1CCCN1C(=O)Nc1ccc(F)cc1 (centres undefined),n,40.7,n,n,n,n,n
CSc1nc2ccc(NC(=O)c3ccc(=O)[nH]c3)cc2s1,n,n,n,n,n,n,x
CCN1CCN(C(=O)C(C)Nc2cc(Cl)c(OC)cc2OC)CC1 (centres undefined),n,43.8,n,n,n,n,n
C[C@H](CO)N1C[C@H](C)[C@H](CN(C)C(=O)c2cc(-c3ccccc3)on2)OCc2cnnn2CCCC1=O,x,n,x,x,x,x,x
CCC1=NN(C(=O)c2ccc([N+](=O)[O-])cc2)C(O)(c2ccccc2)C1 (centres undefined),n,50,n,n,n,n,n
CC1=NN(c2ccccc2)C(=O)/C1=C/c1c(C)[nH]n(-c2ccc(C)cc2)c1=O,n,x,n,n,n,n,x
Cc1ccc(NNC(=O)c2cc(C(C)(C)C)nn2Cc2ccccc2)cc1,n,n,n,n,n,n,x
CSCC[C@H](N)C(=O)N1CCC(C(=O)N[C@H](C(=O)NCc2ccccc2F)C(C)C)CC1,n,48.5,n,n,n,n,n
Cc1ccc(NNC(=O)c2c(C)noc2C)cc1Cl,n,53.7,n,n,n,n,n
CCC(C)N(C)C1CCN(C(=S)Nc2cccc(SC)c2)CC1 (centres undefined),n,43.3,n,n,n,n,n
CC(NC(=O)COC(=O)c1ccc([N+](=O)[O-])o1)c1ccccc1 (centres undefined),n,57.1,n,n,n,n,87.9
O=C(COC(=O)c1ccccc1O)NC(=O)NCc1ccccc1,u,n,n,n,n,n,x
O=C(Nc1cccc(-c2ccc(N3CCOCC3)nn2)c1)c1ccc(Cl)cc1,n,n,n,n,n,n,x
COc1ccccc1OCC(=O)N(Cc1nnc(-c2ccccc2Cl)o1)C1CC1,n,n,n,n,n,n,x
O=C(CCNC(=O)C1CCN(S(=O)(=O)c2ccc(F)cc2)CC1)NCc1ccccn1,x,n,x,x,x,x,x
Cc1ccc(S(=O)(=O)NC(=O)C2(C)CCN2C(=O)C2CCCCC2)cc1 (centres undefined),x,n,x,x,x,x,x
COc1ccccc1NS(=O)(=O)c1cc(NC(=O)c2cccc(S(=O)(=O)N(C)C)c2)ccc1N1CCOCC1,n,32.1,n,n,n,n,n
O=C(NC(=S)Nc1ccc(NC(=O)c2cccs2)cc1)c1cc2ccccc2o1,n,n,n,n,n,n,x
c1ccc2cc(N3CCCCC3)ccc2c1,x,n,x,x,x,x,x
COc1ccc2c(c1)CCc1sc(NC(=O)c3ccc(C)cc3)nc1-2,n,n,n,n,n,n,x
COc1cc2ccccc2cc1C(=O)Nc1cc(C)ccn1,n,n,n,n,n,n,x
Cn1c(=O)c2c(nc(Br)n2C)n(C)c1=O,n,40.6,n,n,n,n,n
CCCCn1c(N)c(N(CCC(C)C)C(=O)C2=NN(c3cc(C)ccc3C)C(=O)CC2)c(=O)[nH]c1=O,n,n,n,n,n,n,x
Nc1ccc(C2CCCc3nonc32)c2nonc12 (centres undefined),n,56.9,n,n,n,n,n
